ChEMBL document CHEMBL3877241 (J Med Chem, 2016)

Legend:
[1] = target: T1, Protein deacetylase HDAC6 (Homo sapiens, UniProt Q9UBN7); experiment: Inhibition of full length human recombinant N-terminal GST-tagged HDAC6 (1 to 1215 residues) expressed in sf9 cells preincubated with enzyme followed by fluorogenic Arg-His-Lys-Lys(Ac)-AMC substrate addition measured after 2 hrs by fluorescence assay
T1 sequence (Q9UBN7 whole entry): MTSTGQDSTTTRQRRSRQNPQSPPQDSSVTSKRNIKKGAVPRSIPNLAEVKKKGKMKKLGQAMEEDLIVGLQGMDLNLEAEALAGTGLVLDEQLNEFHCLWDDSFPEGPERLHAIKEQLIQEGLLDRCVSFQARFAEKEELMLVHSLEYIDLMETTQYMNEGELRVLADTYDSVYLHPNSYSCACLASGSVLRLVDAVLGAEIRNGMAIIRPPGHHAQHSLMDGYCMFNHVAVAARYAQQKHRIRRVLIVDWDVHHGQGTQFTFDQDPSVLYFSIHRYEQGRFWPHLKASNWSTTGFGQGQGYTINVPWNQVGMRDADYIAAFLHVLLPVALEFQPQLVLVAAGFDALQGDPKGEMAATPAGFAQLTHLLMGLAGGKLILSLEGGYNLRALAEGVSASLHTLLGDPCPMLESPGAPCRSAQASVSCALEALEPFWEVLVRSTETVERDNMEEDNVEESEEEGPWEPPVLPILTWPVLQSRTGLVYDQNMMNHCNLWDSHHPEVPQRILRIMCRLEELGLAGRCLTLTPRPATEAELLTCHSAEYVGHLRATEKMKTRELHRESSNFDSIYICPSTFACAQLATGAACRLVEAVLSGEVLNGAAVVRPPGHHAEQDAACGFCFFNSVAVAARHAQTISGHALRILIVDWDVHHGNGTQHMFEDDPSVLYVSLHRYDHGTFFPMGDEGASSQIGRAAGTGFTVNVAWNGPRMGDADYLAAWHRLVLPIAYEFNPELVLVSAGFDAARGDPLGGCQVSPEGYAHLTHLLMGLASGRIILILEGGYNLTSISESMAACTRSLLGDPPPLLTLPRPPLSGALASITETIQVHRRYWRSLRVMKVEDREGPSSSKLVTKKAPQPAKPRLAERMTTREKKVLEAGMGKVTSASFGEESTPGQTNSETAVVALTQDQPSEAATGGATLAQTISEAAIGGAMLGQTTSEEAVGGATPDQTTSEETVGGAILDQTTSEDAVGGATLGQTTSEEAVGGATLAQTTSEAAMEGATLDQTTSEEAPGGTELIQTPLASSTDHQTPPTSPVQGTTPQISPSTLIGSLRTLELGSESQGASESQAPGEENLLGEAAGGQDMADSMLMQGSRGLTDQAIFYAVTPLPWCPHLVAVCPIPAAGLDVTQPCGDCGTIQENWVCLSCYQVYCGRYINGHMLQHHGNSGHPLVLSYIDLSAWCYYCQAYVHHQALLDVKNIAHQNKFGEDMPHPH

[2] = target: T2, Tyrosine-protein kinase JAK2 (Homo sapiens, UniProt O60674); experiment: Inhibition of JAK2 (unknown origin) preincubated for 20 mins followed by [33P]ATP addition measured after 120 mins by Hotspot assay
[3] = Antiproliferative activity against human PC3 cells after 72 hrs by MTT assay; assay type: functional, cell-based; conditions: PC-3, 72 h
[4] = Antiproliferative activity against human HL60 cells; assay type: functional, cell-based; conditions: HL-60
[5] = cells; assay type: functional, cell-based; conditions: Homo sapiens, HEL 92.1.7, 36 h
[6] = Antiproliferative activity against human Jurkat cells; assay type: functional, cell-based
[7] = target: Histone deacetylase 1 (Homo sapiens, UniProt Q13547); experiment: Inhibition of full length human recombinant C-terminal FLAG/His-tagged HDAC1 (1 to 482 residues) expressed in sf21 cells preincubated with enzyme followed by fluorogenic Arg-His-Lys-Lys(Ac)-AMC substrate addition measured after 2 hrs by fluorescence assay
[8] = Antiproliferative activity against human MDA-MB-231 cells after 72 hrs by MTT assay; assay type: functional, cell-based; conditions: MDA-MB-231, 72 h
[9] = Antiproliferative activity against human HCT116 cells after 72 hrs by MTT assay; assay type: functional, cell-based; conditions: HCT-116, 72 h
Summary of the method: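 MTT viability after 72 h exposure. Cells seeded at 2500/well and left 24 h before compound addition; DMSO at 0.5% v/v final. MTT added in FBS-free medium for 3 h at 37 °C, formazan dissolved in DMSO, absorbance read at 570 nm. IC50 from a sigmoidal fit of % viability vs log concentration; triplicates on separate occasions using two different stock solutions.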

[10] = Antiproliferative activity against human MCF7 cells after 72 hrs by MTT assay; assay type: functional, cell-based; conditions: MCF7, 72 h
[11] = Antiproliferative activity against mouse TAMH cells after 24 hrs by CellTiter-Glo assay; assay type: ADME, cell-based
[12] = Therapeutic index, ratio of IC50 for mouse TAMH cells to IC50 for human cancer cells; conditions: cancer cell lines
[13] = Half life in rat liver microsomes at 3 uM preincubated for 5 mins followed by NADPH addition by LC-MS/MS analysis; assay type: ADME
Summary of the method: (§1)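 Male and female rat liver microsomes (0.3 mg protein/mL final) with compound at 3 μM final in 0.1 M phosphate buffer pH 7.4. Preincubated 5 min at 37 °C, then started with NADPH (1 mM final). Sampled at 0, 5, 10, 15, 30 and 45 min and quenched with cold acetonitrile containing internal standard. Read by LC-MS/MS; run in triplicate; midazolam (3 μM) as positive control.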

[14] = Apparent intrinsic clearance in rat liver microsomes at 3 uM preincubated for 5 mins followed by NADPH addition measured after 45 mins by LC-MS/MS analysis; assay type: ADME; conditions: read-out: CLH(app); summary of the method: as §1
[15] = target: T2, Tyrosine-protein kinase JAK2; experiment: Inhibition of JAK2 (unknown origin)
[16] = Antiproliferative activity against human OPM2 cells after 48 hrs by CellTiter-Glo assay; assay type: functional, cell-based; conditions: OPM-2, 48 h
Summary of the method: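 OPM2 grown in RPMI 1640 with 10% FBS and penicillin/streptomycin at 37 °C, 5% CO2. Treated at 25,000 cells/well in triplicate for 48 h. Viability read by CellTiter-Glo luminescence. IC50 taken from a sigmoidal fit of % viability vs log concentration.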

[17] = target: T3, Protein deacetylase HDAC6 (Homo sapiens) (UniProt Q9UBN7); experiment: Inhibition of full length human recombinant N-terminal GST-tagged HDAC6 (1 to 1215 residues) expressed in sf9 cells at 10 uM preincubated with enzyme followed by fluorogenic Arg-His-Lys-Lys(Ac)-AMC substrate addition measured after 2 hrs by fluorescence assay relative to control
T3 sequence (whole entry): T1 sequence (Q9UBN7 whole entry)

T2 sequence (O60674 whole entry): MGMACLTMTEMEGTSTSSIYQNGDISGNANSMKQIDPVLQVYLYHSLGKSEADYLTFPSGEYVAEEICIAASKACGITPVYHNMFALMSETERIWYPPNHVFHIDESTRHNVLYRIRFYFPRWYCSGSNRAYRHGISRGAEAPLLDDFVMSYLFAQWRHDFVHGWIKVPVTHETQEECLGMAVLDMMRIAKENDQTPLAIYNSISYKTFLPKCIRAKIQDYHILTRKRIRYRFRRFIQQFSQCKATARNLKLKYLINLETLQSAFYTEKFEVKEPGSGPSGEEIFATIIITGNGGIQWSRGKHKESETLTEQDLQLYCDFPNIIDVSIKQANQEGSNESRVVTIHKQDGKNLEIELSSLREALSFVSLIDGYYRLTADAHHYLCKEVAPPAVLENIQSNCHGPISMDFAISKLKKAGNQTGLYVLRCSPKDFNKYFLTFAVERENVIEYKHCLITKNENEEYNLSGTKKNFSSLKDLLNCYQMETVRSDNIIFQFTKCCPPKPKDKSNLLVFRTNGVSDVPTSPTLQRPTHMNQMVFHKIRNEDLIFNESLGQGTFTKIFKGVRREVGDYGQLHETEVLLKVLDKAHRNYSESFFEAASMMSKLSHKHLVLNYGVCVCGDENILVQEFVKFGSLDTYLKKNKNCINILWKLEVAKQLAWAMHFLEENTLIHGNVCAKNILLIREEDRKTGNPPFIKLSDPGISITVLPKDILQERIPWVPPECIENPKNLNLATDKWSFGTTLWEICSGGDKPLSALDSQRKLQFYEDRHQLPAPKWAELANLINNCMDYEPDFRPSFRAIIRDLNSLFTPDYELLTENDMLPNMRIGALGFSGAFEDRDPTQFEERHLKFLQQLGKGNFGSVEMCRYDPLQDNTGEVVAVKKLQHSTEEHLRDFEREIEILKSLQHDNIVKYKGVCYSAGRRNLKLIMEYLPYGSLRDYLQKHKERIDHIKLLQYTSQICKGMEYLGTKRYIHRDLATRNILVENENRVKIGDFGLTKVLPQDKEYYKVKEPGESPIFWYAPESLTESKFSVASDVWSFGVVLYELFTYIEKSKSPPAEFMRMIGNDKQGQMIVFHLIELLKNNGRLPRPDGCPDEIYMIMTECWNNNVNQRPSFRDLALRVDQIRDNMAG
Sequence of Histone deacetylase 1 (Q13547 whole entry, the tested form may be a part): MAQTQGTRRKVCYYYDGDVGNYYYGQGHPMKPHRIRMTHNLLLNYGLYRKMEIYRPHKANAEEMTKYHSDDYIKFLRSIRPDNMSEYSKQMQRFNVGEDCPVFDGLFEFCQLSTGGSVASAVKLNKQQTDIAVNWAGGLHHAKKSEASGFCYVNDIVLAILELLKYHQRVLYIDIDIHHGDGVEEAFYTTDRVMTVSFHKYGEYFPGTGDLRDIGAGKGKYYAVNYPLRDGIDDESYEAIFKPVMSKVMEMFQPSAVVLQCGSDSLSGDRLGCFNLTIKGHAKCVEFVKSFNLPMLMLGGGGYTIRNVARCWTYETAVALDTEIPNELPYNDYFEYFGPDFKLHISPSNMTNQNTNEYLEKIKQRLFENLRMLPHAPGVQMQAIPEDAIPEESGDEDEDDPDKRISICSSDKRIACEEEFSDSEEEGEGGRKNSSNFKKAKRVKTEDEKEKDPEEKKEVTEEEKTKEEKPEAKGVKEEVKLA

| SMILES | IC50 [1] [µM] | IC50 [2] [µM] | IC50 [3] [µM] | IC50 [8] [µM] | IC50 [9] [µM] | IC50 [10] [µM] | further results |
| --- | --- | --- | --- | --- | --- | --- | --- |
| O=C(CCCCCC(=O)Nc1ccc(NCCOc2ccc3cc2COC/C=C/COCc2cccc(c2)-c2ccnc(n2)N3)cc1)NO | 0.0025 | 0.0069 | > 100 | – | – | – | IC50 [4]: > 4 µM; IC50 [5]: > 2 µM; IC50 [6]: > 4 µM |
| O=C(CCCCCCCOc1ccc2cc1COC/C=C/COCc1cccc(c1)-c1ccnc(n1)N2)NO | 0.0158 | 0.005 | 10.1 | 6.44 | 6.23 | 9.48 | IC50 [7]: 2.34 µM; IC50 [4]: > 4 µM; IC50 [5]: > 2 µM; IC50 [6]: 2.48 µM; IC50 [11]: 5.26 µM; selectivity ratio [12]: 1.8; half-life at 3 µM [13]: 21 to 23.4 min; CLint scaled at 3 µM [14]: 200 to 225 mL/min/kg |
| O=C(NO)C1CCN(CCOc2ccc3cc2COC/C=C/COCc2cccc(c2)-c2ccnc(n2)N3)CC1 | 0.899 | 0.00097 | 2.79 | 3.41 | 1.2 | 1.68 | – |
| O=C(O)c1cccc(NCCOc2ccc3cc2COC/C=C/COCc2cccc(c2)-c2ccnc(n2)N3)c1 | 53 | – | – | 21.4 | 59.2 | – | IC50 [15]: < 0.039 µM |
| O=C(NO)c1ccc(OCCOc2ccc3cc2COC/C=C/COCc2cccc(c2)-c2ccnc(n2)N3)cc1 | 0.066 | 0.00127 | 1.6 | – | – | – | – |
| CN1CCc2c(c3ccccc3n2Cc2ccc(C(=O)NO)cc2)C1 [TUBASTATIN A] | – | – | 8.6 | 10.4 | 2 | 3.7 | IC50 [4]: > 4 µM; IC50 [5]: > 2 µM; IC50 [6]: > 4 µM |
| O=C(O)CCCOc1ccc2cc1COC/C=C/COCc1cccc(c1)-c1ccnc(n1)N2 | – | 0.047 | – | 53.5 | 124 | – | – |
| O=C(O)CCCCOc1ccc2cc1COC/C=C/COCc1cccc(c1)-c1ccnc(n1)N2 | – | – | – | 25.9 | 36 | – | IC50 [15]: < 0.039 µM |
| O=C(CCCCCCC(=O)Nc1ccccc1)NO [VORINOSTAT] | – | – | – | – | 1.85 | – | IC50 [4]: 2.28 µM; IC50 [16]: 2.91 µM |
| O=C(O)C1CCN(CCOc2ccc3cc2COC/C=C/COCc2cccc(c2)-c2ccnc(n2)N3)CC1 | > 100 | – | – | 10.7 | 8.2 | – | IC50 [15]: < 0.039 µM |
| O=C(O)c1ccc(NCCOc2ccc3cc2COC/C=C/COCc2cccc(c2)-c2ccnc(n2)N3)cc1 | 64 | < 0.039 | – | 46 | – | – | – |
| O=C(O)CCCCCCCOc1ccc2cc1COC/C=C/COCc1cccc(c1)-c1ccnc(n1)N2 | 10 | – | 22.8 | 17.1 | 8.04 | 27.7 | IC50 [15]: < 0.039 µM |
| O=C(O)CCCCCCOc1ccc2cc1COC/C=C/COCc1cccc(c1)-c1ccnc(n1)N2 | 2.8 | 0.00257 | 8.76 | 12 | 6.06 | 20 | – |
| O=C(CCCCCCC(=O)Nc1ccc(NCCOc2ccc3cc2COC/C=C/COCc2cccc(c2)-c2ccnc(n2)N3)cc1)NO | 0.0023 | 0.03 | > 100 | 3.43 | – | – | IC50 [4]: > 4 µM; IC50 [5]: > 2 µM; IC50 [6]: > 4 µM |
| O=C(CCCOc1ccc2cc1COC/C=C/COCc1cccc(c1)-c1ccnc(n1)N2)NO | 0.51 | – | 4.61 | 5.91 | 3.64 | 2.78 | IC50 [7]: 2.4 µM |
| O=C(O)CCCCCOc1ccc2cc1COC/C=C/COCc1cccc(c1)-c1ccnc(n1)N2 | 45 | – | – | 19.9 | 41 | – | IC50 [15]: < 0.039 µM |
| O=C(NO)c1ccc(NCCOc2ccc3cc2COC/C=C/COCc2cccc(c2)-c2ccnc(n2)N3)cc1 | 0.395 | 0.00171 | 4.58 | 8.69 | 3.2 | 3.84 | – |
| O=C(CCCCCOc1ccc2cc1COC/C=C/COCc1cccc(c1)-c1ccnc(n1)N2)NO | 0.028 | 0.0043 | 8.11 | 8.07 | 2.56 | 4.81 | IC50 [7]: 4.07 µM; IC50 [4]: > 4 µM; IC50 [5]: > 2 µM; IC50 [6]: 2.9 µM |
| O=C(CCCCOc1ccc2cc1COC/C=C/COCc1cccc(c1)-c1ccnc(n1)N2)NO | 0.107 | 0.00245 | 10.1 | 12.7 | 1.41 | 7.87 | IC50 [7]: 3.09 µM |
| O=C(O)CCCCCCC(=O)Nc1ccc(NCCOc2ccc3cc2COC/C=C/COCc2cccc(c2)-c2ccnc(n2)N3)cc1 | 2.6 | 0.00231 | – | – | 2.7 | – | – |
| O=C(O)CCCCCC(=O)Nc1ccc(NCCOc2ccc3cc2COC/C=C/COCc2cccc(c2)-c2ccnc(n2)N3)cc1 | – | – | – | – | – | – | inhibition [17]: 20 to 24% |
| O=C(NO)c1cccc(NCCOc2ccc3cc2COC/C=C/COCc2cccc(c2)-c2ccnc(n2)N3)c1 | 2.9 | 0.009 | > 100 | > 50 | 2.01 | – | – |
| O=C(O)c1ccc(OCCOc2ccc3cc2COC/C=C/COCc2cccc(c2)-c2ccnc(n2)N3)cc1 | > 100 | – | – | 54.2 | 29.7 | – | IC50 [15]: < 0.039 µM |
